Assay results: ChEMBL document CHEMBL5724801, “EUbOPEN Chemogenomics Library - Multiplex” (2024)
Several values for one entry are separate records, joined by “and”; a condition that tells them apart may be missing. Equal values may be shown once.

Test system: Fibroblast
Test: Multiplex assay against human fibroblast
Assay type: toxicity, cell-based
Summary of the method: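 Imaging took place on a CQ1 microscope at 37°C and 5% CO2 once compound had been added to live cells stained at seeding with Hoechst33342, BioTracker Green Microtubule Cytoskeleton Dye, MitoTracker Red and Annexin V Alexa Fluor 680. CellPathfinder machine-learning gating classed cells as Hoechst high-intensity objects or normal cells, classed normal cells as having healthy, pyknosed or fragmented nuclei, and classed pyknosed cells as mitotic or apoptotic. Tubulin, mitochondrial-mass and membrane-permeability phenotypes are per cents of the healthy-nucleus cells.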

[1] = 12 h, 1 µM, compound concentration 1 uM
[2] = 12 h, 10 µM, compound concentration 10 uM
[3] = 24 h, 1 µM, compound concentration 1 uM
[4] = 24 h, 10 µM, compound concentration 10 uM
[5] = 48 h, 1 µM, compound concentration 1 uM
[6] = 48 h, 10 µM, compound concentration 10 uM

S=c1[nH]nc(-c2cccs2)n1-c1ccccc1
Population Apoptotic (%) [1]: 10.45% and 27.27% | Population Fragmented Nuclei (%) [1]: 8.13% and 2.86% | Population Healthy Nuclei (%) [1]: 59.81% and 84.57% | Population Hoechst High Intensity Objects (%) [1]: 0% | Population Membrane Permeable-Phenotype (%) [1]: 2.4% and 4.05% | Population Mitochondria Different-Phenotype (%) [1]: 10.4% and 6.76% | Population Mitotic Cells (%) [1]: 89.55% and 72.73% | Population Normal (%) [1]: 100% | Population Pyknosed Nuclei (%) [1]: 32.06% and 12.57% | Population Tubulin-Different-Phenotype (%) [1]: 13.6% and 28.38% | Total Cell Count [1]: 209 and 175 | Population Apoptotic (%) [2]: 17.07% and 26.67% | Population Healthy Nuclei (%) [2]: 62.62% and 78.84% | Population Hoechst High Intensity Objects (%) [2]: 0% | Population Membrane Permeable-Phenotype (%) [2]: 5.97% and 4.03% | Population Mitochondria Different-Phenotype (%) [2]: 8.21% and 11.41% | Population Mitotic Cells (%) [2]: 82.93% and 73.33% | Population Normal (%) [2]: 100% | Population Pyknosed Nuclei (%) [2]: 19.16% and 15.87% | Population Tubulin-Different-Phenotype (%) [2]: 14.18% and 20.13% | Total Cell Count [2]: 214 and 189 | Population Fragmented Nuclei (%) [3]: 7.76% and 4% | Population Healthy Nuclei (%) [3]: 78.88% and 84% | Population Hoechst High Intensity Objects (%) [3]: 0% | Population Membrane Permeable-Phenotype (%) [3]: 3.28% and 2.04% | Population Mitochondria Different-Phenotype (%) [3]: 4.92% and 4.76% | Population Mitotic Cells (%) [3]: 93.55% and 76.19% | Population Normal (%) [3]: 100% | Population Pyknosed Nuclei (%) [3]: 13.36% and 12% | Population Tubulin-Different-Phenotype (%) [3]: 8.2% and 19.05% | Total Cell Count [3]: 232 and 175 | Population Apoptotic (%) [4]: 16.22% and 35.71% | Population Fragmented Nuclei (%) [4]: 14.71% and 5.24% | Population Healthy Nuclei (%) [4]: 69.75% and 80.1% | Population Hoechst High Intensity Objects (%) [4]: 0% | Population Membrane Permeable-Phenotype (%) [4]: 3.61% and 5.88% | Population Mitochondria Different-Phenotype (%) [4]: 4.22% and 5.23% | Population Mitotic Cells (%) [4]: 83.78% and 64.29% | Population Normal (%) [4]: 100% | Population Pyknosed Nuclei (%) [4]: 15.55% and 14.66% | Population Tubulin-Different-Phenotype (%) [4]: 11.45% and 16.99% | Total Cell Count [4]: 238 and 191 | Population Apoptotic (%) [5]: 8.33% and 10.53% | Population Fragmented Nuclei (%) [5]: 8.8% and 5.49% | Population Healthy Nuclei (%) [5]: 86.4% and 84.07% | Population Hoechst High Intensity Objects (%) [5]: 0% | Population Membrane Permeable-Phenotype (%) [5]: 0.93% and 1.96% | Population Mitochondria Different-Phenotype (%) [5]: 10.19% and 2.61% | Population Mitotic Cells (%) [5]: 91.67% and 89.47% | Population Normal (%) [5]: 100% | Population Pyknosed Nuclei (%) [5]: 4.8% and 10.44% | Total Cell Count [5]: 250 and 182 | Population Apoptotic (%) [6]: 11.76% and 33.33% | Population Fragmented Nuclei (%) [6]: 10.61% and 5.58% | Population Healthy Nuclei (%) [6]: 82.45% and 88.32% | Population Hoechst High Intensity Objects (%) [6]: 0% | Population Membrane Permeable-Phenotype (%) [6]: 0% and 2.3% | Population Mitochondria Different-Phenotype (%) [6]: 9.9% and 4.02% | Population Mitotic Cells (%) [6]: 88.24% and 66.67% | Population Normal (%) [6]: 100% | Population Pyknosed Nuclei (%) [6]: 6.94% and 6.09% | Total Cell Count [6]: 245 and 197

Cl.Cl.N#Cc1ccc(O[C@@H]2c3ccccc3C[C@H]2N2CCC[C@@H](N)C2)c(Cl)c1
Population Apoptotic (%) [1]: 13.21% and 14.29% | Population Fragmented Nuclei (%) [1]: 8.33% and 10.47% | Population Healthy Nuclei (%) [1]: 57.69% and 74.87% | Population Hoechst High Intensity Objects (%) [1]: 0% | Population Membrane Permeable-Phenotype (%) [1]: 6.67% and 4.9% | Population Mitochondria Different-Phenotype (%) [1]: 20% and 19.58% | Population Mitotic Cells (%) [1]: 86.79% and 85.71% | Population Normal (%) [1]: 100% | Population Pyknosed Nuclei (%) [1]: 33.97% and 14.66% | Population Tubulin-Different-Phenotype (%) [1]: 35.56% and 58.04% | Total Cell Count [1]: 156 and 191 | Population Apoptotic (%) [2]: 14.81% and 27.63% | Population Fragmented Nuclei (%) [2]: 18.93% and 7.94% | Population Healthy Nuclei (%) [2]: 49.11% and 64.62% | Population Hoechst High Intensity Objects (%) [2]: 0% | Population Membrane Permeable-Phenotype (%) [2]: 3.61% and 6.15% | Population Mitochondria Different-Phenotype (%) [2]: 62.65% and 43.58% | Population Mitotic Cells (%) [2]: 85.19% and 72.37% | Population Normal (%) [2]: 100% | Population Pyknosed Nuclei (%) [2]: 31.95% and 27.44% | Population Tubulin-Different-Phenotype (%) [2]: 78.31% and 88.83% | Total Cell Count [2]: 169 and 277 | Population Fragmented Nuclei (%) [3]: 6.79% and 14.63% | Population Healthy Nuclei (%) [3]: 62.35% and 76.59% | Population Hoechst High Intensity Objects (%) [3]: 0% | Population Membrane Permeable-Phenotype (%) [3]: 4.95% and 3.18% | Population Mitochondria Different-Phenotype (%) [3]: 18.81% and 13.38% | Population Mitotic Cells (%) [3]: 98% and 77.78% | Population Normal (%) [3]: 100% | Population Tubulin-Different-Phenotype (%) [3]: 36.63% and 57.32% | Total Cell Count [3]: 162 and 205 | Population Apoptotic (%) [4]: 29.27% and 37.5% | Population Fragmented Nuclei (%) [4]: 11.58% and 4.05% | Population Healthy Nuclei (%) [4]: 66.84% and 78.5% | Population Hoechst High Intensity Objects (%) [4]: 0% | Population Membrane Permeable-Phenotype (%) [4]: 2.36% and 3.17% | Population Mitochondria Different-Phenotype (%) [4]: 70.08% and 55.16% | Population Mitotic Cells (%) [4]: 70.73% and 62.5% | Population Normal (%) [4]: 100% | Population Pyknosed Nuclei (%) [4]: 21.58% and 17.45% | Population Tubulin-Different-Phenotype (%) [4]: 85.83% and 88.1% | Total Cell Count [4]: 190 and 321 | Population Apoptotic (%) [5]: 20% and 38.89% | Population Fragmented Nuclei (%) [5]: 13.79% and 11.43% | Population Healthy Nuclei (%) [5]: 78.82% and 80% | Population Hoechst High Intensity Objects (%) [5]: 0% | Population Membrane Permeable-Phenotype (%) [5]: 1.88% and 1.79% | Population Mitochondria Different-Phenotype (%) [5]: 16.88% and 10.12% | Population Mitotic Cells (%) [5]: 80% and 61.11% | Population Normal (%) [5]: 100% | Population Pyknosed Nuclei (%) [5]: 7.39% and 8.57% | Population Tubulin-Different-Phenotype (%) [5]: 32.5% and 59.52% | Total Cell Count [5]: 203 and 210 | Population Apoptotic (%) [6]: 37.5% and 50% | Population Healthy Nuclei (%) [6]: 75.86% and 86.13% | Population Hoechst High Intensity Objects (%) [6]: 0% | Population Membrane Permeable-Phenotype (%) [6]: 0.57% and 3.37% | Population Mitochondria Different-Phenotype (%) [6]: 42.61% and 26.22% | Population Mitotic Cells (%) [6]: 62.5% and 50% | Population Normal (%) [6]: 100% | Population Pyknosed Nuclei (%) [6]: 3.45% and 7.1% | Population Tubulin-Different-Phenotype (%) [6]: 79.55% and 86.89% | Total Cell Count [6]: 232 and 310
